Residues, ends and D or L forms follow the SMILES beside them. *: point of attachment. X1 = O=C(CO[C@H]1O[C@H](CO)[C@@H](O)[C@H](O)[C@@H]1O)*
How the values were obtained:
griffithsin (GRFT) = griffithsin (GRFT) (Griffithsia sp., UniProt P84801); assay type: binding
immobilized GRFT = immobilized GRFT (Griffithsia sp., UniProt P84801); experiment: SPR analysis of binding to immobilized GRFT; conditions: run in triplicate; for binding response to immobilized GRFT (in words): SPR sensorgrams; for dissociation rate (koff) from GRFT (in words) / association rate (kon) to GRFT (in words): SPR, immobilized GRFT
immobilized GRFT, sequence (P84801 whole entry): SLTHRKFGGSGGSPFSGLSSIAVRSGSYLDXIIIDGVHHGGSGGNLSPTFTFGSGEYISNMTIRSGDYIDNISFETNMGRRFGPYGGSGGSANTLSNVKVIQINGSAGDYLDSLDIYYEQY
Summary of the method: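 Glycopeptide high-mannose mimetics with varied mannose valency and spacing were passed over immobilized griffithsin, with a nonglycosylated peptide as negative control. Runs were in triplicate. Sensorgrams and Langmuir binding curves were generated, and association and dissociation rates were assessed from the sensorgrams.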

[1] = isothermal titration calorimetry, binding to GRFT, value ± spread

griffithsin (GRFT), sequence (P84801 whole entry): as above

Row | Compound | stoichiometry of binding to GRFT (rounded, as stated in text) (griffithsin (GRFT); ITC) | n (stoichiometry of binding) (griffithsin (GRFT); [1]) | dissociation rate (koff) from GRFT (in words) (immobilized GRFT) | further results
1 | CC(=O)N[C@@H](CCCCNC(=O)CO[C@H]1O[C@H](CO)[C@@H](O)[C@H](O)[C@@H]1O)C(=O)NCC(=O)N[C@@H](CCCCNC(=O)CO[C@H]1O[C@H](CO)[C@@H](O)[C@H](O)[C@@H]1O)C(=O)NCC(=O)N[C@@H](CCCCNC(=O)CO[C@H]1O[C@H](CO)[C@@H](O)[C@H](O)[C@@H]1O)C(N)=O [Compound 2] | 1 | 0.96 ± 0.24 |  | 
2 | pentamannoside [reference compound] |  |  |  | binding response to immobilized GRFT (in words) (immobilized GRFT): Negligible binding
3 | CC(=O)N[C@@H](CNC(=O)CO[C@H]1O[C@H](CO)[C@@H](O)[C@H](O)[C@@H]1O)C(=O)N[C@@H](CNC(=O)CO[C@H]1O[C@H](CO)[C@@H](O)[C@H](O)[C@@H]1O)C(=O)N[C@@H](CNC(=O)CO[C@H]1O[C@H](CO)[C@@H](O)[C@H](O)[C@@H]1O)C(N)=O [Compound 8] | 1.5 | 1.38 ± 0.17 | by far the slowest dissociation rate | 
4 | CC(=O)N[C@@H](CCCCNC(=O)CO[C@H]1O[C@H](CO)[C@@H](O)[C@H](O)[C@@H]1O)C(=O)NCC(=O)N[C@@H](CCCCNC(=O)CO[C@H]1O[C@H](CO)[C@@H](O)[C@H](O)[C@@H]1O)C(=O)NCC(=O)N[C@@H](CCCCNC(=O)CO[C@H]1O[C@H](CO)[C@@H](O)[C@H](O)[C@@H]1O)C(=O)NCC(=O)N[C@@H](CCCCNC(=O)CO[C@H]1O[C@H](CO)[C@@H](O)[C@H](O)[C@@H]1O)C(=O)NCC(=O)N[C@@H](CCCCNC(=O)CO[C@H]1O[C@H](CO)[C@@H](O)[C@H](O)[C@@H]1O)C(=O)NCC(=O)N[C@@H](CCCCNC(=O)CO[C@H]1O[C@H](CO)[C@@H](O)[C@H](O)[C@@H]1O)C(N)=O [Compound 4] | 0.5 | 0.52 ± 0.05 | significantly slower rate than Km3G1 and Km4G1 | 
5 | CC(=O)N[C@@H](CCCCNC(=O)CO[C@H]1O[C@H](CO)[C@@H](O)[C@H](O)[C@@H]1O)C(=O)NCC(=O)NCC(=O)N[C@@H](CCCCNC(=O)CO[C@H]1O[C@H](CO)[C@@H](O)[C@H](O)[C@@H]1O)C(=O)NCC(=O)NCC(=O)N[C@@H](CCCCNC(=O)CO[C@H]1O[C@H](CO)[C@@H](O)[C@H](O)[C@@H]1O)C(N)=O [Compound 5] (Ac-K(X1)GGK(X1)GGK(X1)-NH2; N-terminus and C-terminus assumed) |  | 1.16 ± 0.25 |  | 
6 | CC(=O)N[C@@H](CCCCNC(=O)CO[C@H]1O[C@H](CO)[C@@H](O)[C@H](O)[C@@H]1O)C(=O)NCC(=O)N[C@@H](CCCCNC(=O)CO[C@H]1O[C@H](CO)[C@@H](O)[C@H](O)[C@@H]1O)C(N)=O [Compound 1] |  | 1.56 ± 0.01 |  | binding response to immobilized GRFT (in words) (immobilized GRFT): weakest response of any of the glycopeptides
7 | NC(=O)[C@H](CCCCNC(=O)CNC(=O)[C@H](CCCCNC(=O)CO[C@H]1O[C@H](CO)[C@@H](O)[C@H](O)[C@@H]1O)NC(=O)CO[C@H]1O[C@H](CO)[C@@H](O)[C@H](O)[C@@H]1O)NC(=O)CNC(=O)[C@H](CCCCNC(=O)CO[C@H]1O[C@H](CO)[C@@H](O)[C@H](O)[C@@H]1O)NC(=O)CO[C@H]1O[C@H](CO)[C@@H](O)[C@H](O)[C@@H]1O [Compound 11] | 1.5 | 1.45 ± 0.12 | very slow koff rates | association rate (kon) to GRFT (in words) (immobilized GRFT): slower kon rates
8 | CC(=O)N[C@@H](CCCCNC(=O)CO[C@H]1O[C@H](CO)[C@@H](O)[C@H](O)[C@@H]1O)C(=O)NCC(=O)N[C@@H](CCCCNC(=O)CO[C@H]1O[C@H](CO)[C@@H](O)[C@H](O)[C@@H]1O)C(=O)NCC(=O)N[C@@H](CCCCNC(=O)CO[C@H]1O[C@H](CO)[C@@H](O)[C@H](O)[C@@H]1O)C(=O)NCC(=O)N[C@@H](CCCCNC(=O)CO[C@H]1O[C@H](CO)[C@@H](O)[C@H](O)[C@@H]1O)C(N)=O [Compound 3] |  | 0.68 ± 0.03 |  | 
9 | CC(=O)N[C@@H](CCCCNC(=O)CO[C@H]1O[C@H](CO)[C@@H](O)[C@H](O)[C@@H]1O)C(=O)N[C@@H](CCCCNC(=O)CO[C@H]1O[C@H](CO)[C@@H](O)[C@H](O)[C@@H]1O)C(=O)N[C@@H](CCCCNC(=O)CO[C@H]1O[C@H](CO)[C@@H](O)[C@H](O)[C@@H]1O)C(N)=O [Compound 6] |  | 0.98 ± 0.11 |  | 
10 | NC(=O)[C@H](CCCCNC(=O)[C@H](CCCCNC(=O)CO[C@H]1O[C@H](CO)[C@@H](O)[C@H](O)[C@@H]1O)NC(=O)CO[C@H]1O[C@H](CO)[C@@H](O)[C@H](O)[C@@H]1O)NC(=O)[C@H](CCCCNC(=O)CO[C@H]1O[C@H](CO)[C@@H](O)[C@H](O)[C@@H]1O)NC(=O)CO[C@H]1O[C@H](CO)[C@@H](O)[C@H](O)[C@@H]1O [Compound 10] | 2 | 1.96 ± 0.09 | very slow koff rates | association rate (kon) to GRFT (in words) (immobilized GRFT): slower kon rates
11 | CC(=O)N[C@@H](CCCNC(=O)CO[C@H]1O[C@H](CO)[C@@H](O)[C@H](O)[C@@H]1O)C(=O)N[C@@H](CCCNC(=O)CO[C@H]1O[C@H](CO)[C@@H](O)[C@H](O)[C@@H]1O)C(=O)N[C@@H](CCCNC(=O)CO[C@H]1O[C@H](CO)[C@@H](O)[C@H](O)[C@@H]1O)C(N)=O [Compound 7] | 1 | 0.94 ± 0.19 |  | 
12 | chitobiose [reference compound] |  |  |  | binding response to immobilized GRFT (in words) (immobilized GRFT): Negligible binding
13 | CC(=O)N[C@@H]1[C@@H](O)[C@H](O[C@@H]2O[C@H](CO)[C@@H](O[C@@H]3O[C@H](CO[C@H]4O[C@H](CO[C@H]5O[C@H](CO)[C@@H](O)[C@H](O)[C@@H]5O[C@H]5O[C@H](CO)[C@@H](O)[C@H](O)[C@@H]5O)[C@@H](O)[C@H](O[C@H]5O[C@H](CO)[C@@H](O)[C@H](O)[C@@H]5O[C@H]5O[C@H](CO)[C@@H](O)[C@H](O)[C@@H]5O)[C@@H]4O)[C@@H](O)[C@H](O[C@H]4O[C@H](CO)[C@@H](O)[C@H](O)[C@@H]4O[C@H]4O[C@H](CO)[C@@H](O)[C@H](O)[C@@H]4O[C@H]4O[C@H](CO)[C@@H](O)[C@H](O)[C@@H]4O)[C@@H]3O)[C@H](O)[C@H]2NC(C)=O)[C@@H](CO)O[C@H]1NC(=O)C[C@H](N)C(=O)O [Compound 14, Man9GlcNAc2Asn, reference compound] |  | 1.39 ± 0.12 | slower koff rate than nonamannoside 13 | Kd (griffithsin (GRFT); [1]): 540 ± 270 nM
14 | NC(=O)[C@H](CCCCNC(=O)[C@H](CCCCNC(=O)CNC(=O)CO[C@H]1O[C@H](CO)[C@@H](O)[C@H](O)[C@@H]1O)NC(=O)CNC(=O)CO[C@H]1O[C@H](CO)[C@@H](O)[C@H](O)[C@@H]1O)NC(=O)[C@H](CCCCNC(=O)CNC(=O)CO[C@H]1O[C@H](CO)[C@@H](O)[C@H](O)[C@@H]1O)NC(=O)CNC(=O)CO[C@H]1O[C@H](CO)[C@@H](O)[C@H](O)[C@@H]1O [Compound 12] | 1 | 1.08 ± 0.08 |  | Kd lower compared to glycopeptides 10 and 11 (griffithsin (GRFT); ITC, Kd of 12 versus 10 and 11): approximately 30 fold

From article PMC6260803 (Angewandte Chemie (International ed. in English), 2015)
